Key:
[1] = target: T1, Polyunsaturated fatty acid 5-lipoxygenase (Rattus norvegicus) (UniProt P12527); settings: at 5 µM
T1 sequence (whole entry): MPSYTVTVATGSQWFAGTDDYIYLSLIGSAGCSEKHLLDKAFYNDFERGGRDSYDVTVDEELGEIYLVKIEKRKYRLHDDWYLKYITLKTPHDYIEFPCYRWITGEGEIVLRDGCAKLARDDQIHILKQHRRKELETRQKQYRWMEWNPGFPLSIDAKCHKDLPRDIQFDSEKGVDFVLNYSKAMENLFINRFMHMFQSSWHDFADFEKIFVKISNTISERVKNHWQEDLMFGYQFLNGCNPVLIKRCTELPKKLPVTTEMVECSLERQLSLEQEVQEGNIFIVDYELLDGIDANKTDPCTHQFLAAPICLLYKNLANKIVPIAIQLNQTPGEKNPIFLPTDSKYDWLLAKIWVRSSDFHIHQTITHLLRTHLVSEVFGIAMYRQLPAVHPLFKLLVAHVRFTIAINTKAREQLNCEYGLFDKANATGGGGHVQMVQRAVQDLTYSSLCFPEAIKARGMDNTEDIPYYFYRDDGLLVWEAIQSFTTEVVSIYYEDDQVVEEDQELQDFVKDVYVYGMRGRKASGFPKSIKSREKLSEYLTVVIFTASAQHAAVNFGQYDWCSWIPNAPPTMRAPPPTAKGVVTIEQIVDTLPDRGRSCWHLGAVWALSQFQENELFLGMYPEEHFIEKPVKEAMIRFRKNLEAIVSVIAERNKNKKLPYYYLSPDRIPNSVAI

[2] = target: T2, Polyunsaturated fatty acid 5-lipoxygenase (Rattus norvegicus, UniProt P12527); experiment: Inhibition of 5-LOX in rat peritoneal leukocytes; type: cell-based
T2 sequence (P12527 whole entry): T1 sequence (whole entry)
In short: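 Cell-based 5-LOX assay in rat peritoneal leukocytes, quantified with a commercial kit. Selected compounds went on to concentration–response testing to derive IC50. Values are means of three determinations, each within 10% of the mean.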

SMILES | inhibition [1] | IC50 [2]
Cc1ccc(Cn2cc(CC(=O)N3CCOCC3)c3ccccc32)cc1 | 34.6% | –
CC(c1cc2ccccc2s1)N(O)C(N)=O (stereo not drawn) | 86.9% | –
O=C(Cc1c[nH]c2ccccc12)N1CCOCC1 | 15.9% | –
Cc1ccc(Cn2cc(CCC(=O)N3CCOCC3)c3ccccc32)cc1 | 55.2% | –
O=C(CCCc1cn(Cc2ccccc2)c2ccccc12)N1CCOCC1 | 25.8% | 74000 nM
c1ccc(Cn2cc(CCCCN3CCOCC3)c3ccccc32)cc1 | 41.6% | –
Cc1c(CCCC(=O)N2CCOCC2)c2cc(Cl)ccc2n1Cc1ccc(Cl)cc1 | 37.9% | –
O=C(Cc1cn(C(=O)c2ccccc2)c2ccccc12)N1CCOCC1 | 21% | –
O=C(CCCc1cn(Cc2ccc(Cl)c(Cl)c2)c2ccccc12)N1CCOCC1 | 26.7% | –
COc1ccc2[nH]c(C)c(CCCC(=O)N3CCN(C(=O)OC(C)(C)C)CC3)c2c1 | 71.2% | –
O=C(Cc1cn(Cc2ccc(Cl)c(Cl)c2)c2ccccc12)N1CCOCC1 | 81.9% | 870 nM
COc1ccc2c(c1)c(CCCC(=O)N1CCOCC1)c(C)n2Cc1ccccc1 | 54.2% | –
COc1ccc2c(c1)c(CCCC(=O)N1CCOCC1)c(C)n2Cc1ccc(C)cc1 | 26.4% | –
O=C(CCc1cn(Cc2ccc(Cl)c(Cl)c2)c2ccccc12)N1CCOCC1 | 38.5% | –
COC1(c2cc(F)cc(OCCc3cn(Cc4ccccc4)c4ccccc34)c2)CCOCC1 | 31.8% | –
O=C(CCCc1cn(C(=O)c2ccc(Cl)cc2)c2ccccc12)N1CCOCC1 | 32.4% | –
Cc1[nH]c2ccc(Cl)cc2c1CCCC(=O)N1CCOCC1 | 71.3% | 1330 nM
O=C(Cc1cn(Cc2ccccc2)c2ccccc12)N1CCOCC1 | 41.4% | –
Cc1c(CCCC(=O)N2CCOCC2)c2cc(Cl)ccc2n1Cc1ccccc1 | 80.2% | 950 nM

SMILES | inhibition [1] | IC50 [2]
COc1ccc2c(c1)c(CCCC(=O)N1CCNCC1)c(C)n2Cc1ccccc1 | 64.6% | –
O=C(CCc1c[nH]c2ccccc12)N1CCOCC1 | 33% | –
O=C(CCc1cn(C(=O)c2ccc(Cl)cc2)c2ccccc12)N1CCOCC1 | 26% | –
CS(=O)(=O)N1CCN(C(=O)CCCc2cn(Cc3ccccc3)c3ccccc23)CC1 | 23.9% | –
O=C(Cc1cn(C(=O)c2ccc(Cl)cc2)c2ccccc12)N1CCOCC1 | 22.4% | –
Cc1ccc(Cn2cc(CCCC(=O)N3CCOCC3)c3ccccc32)cc1 | 33.9% | –
CC(C)(C)OC(=O)N1CCN(C(=O)CCCc2c[nH]c3ccccc23)CC1 | 84.1% | 740 nM
O=C(CCc1cn(Cc2ccccc2)c2ccccc12)N1CCOCC1 | 63.8% | 3170 nM
O=C(CCCc1c[nH]c2ccccc12)N1CCOCC1 | 62.3% | 2060 nM
COc1ccc2c(c1)c(CCCOc1cc(F)cc(C3(OC)CCOCC3)c1)c(C)n2Cc1ccccc1 | 46.5% | –
O=C(CCc1cn(C(=O)c2ccccc2)c2ccccc12)N1CCOCC1 | 23.4% | –
COc1ccc2[nH]c(C)c(CCCC(=O)N3CCOCC3)c2c1 | 72.9% | 3160 nM
O=C(CCCc1cn(Cc2ccccc2)c2ccccc12)N1CCNCC1 | 95.4% | 850 nM
COc1ccc2c(c1)c(CCCC(=O)N1CCOCC1)c(C)n2C(=O)c1ccc(Cl)cc1 | 70.2% | 2250 nM
COC1(c2cc(F)cc(OCCc3c[nH]c4ccccc34)c2)CCOCC1 | 64.2% | 2380 nM
O=C(CCCc1cn(C(=O)c2ccccc2)c2ccccc12)N1CCOCC1 | 58.2% | –
COc1ccc2c(c1)c(CCCC(=O)N1CCN(C(=O)OC(C)(C)C)CC1)c(C)n2Cc1ccccc1 | 51.5% | –
CC(C)(C)OC(=O)N1CCN(C(=O)CCCc2cn(Cc3ccccc3)c3ccccc23)CC1 | 38.2% | –

From ChEMBL document CHEMBL1144630, “Indole derivatives as potent inhibitors of 5-lipoxygenase: design, synthesis, biological evaluation, and molecular modeling” (Bioorg Med Chem Lett, 2007)
